Laboratory results from ChEMBL document CHEMBL1152646, “Synthesis, molecular docking and biological evaluation of metronidazole derivatives as potent Helicobacter pylori urease inhibitors” (Bioorg Med Chem, 2009).
Calls of active or inactive are those of the source. No cut-off for these calls is given here.

target: Urease subunit alpha/Urease subunit beta (Helicobacter pylori (strain ATCC 700392 / 26695) (Campylobacterpylori)) (UniProt P69996+P14916); assay: Inhibition of Helicobacter pylori ATCC 43504 urease assessed as ammonia production at 1 mM after 3 hrs by indophenol method
Summary of the method: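 Crude urease from H. pylori ATCC 43504 grown 24 h at 37 °C microaerobically in brucella broth with 10% heat-inactivated horse serum; cells PBS-washed, stored at -80 °C, sonicated 60 s in water with protease inhibitors, extract mixed 1:1 with glycerol. Enzyme (4 U) preincubated 3 h at room temperature with compound; ammonia measured by indophenol method; percent inhibition.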

Chain of Urease subunit alpha/Urease subunit beta (Helicobacter pylori (strain ATCC 700392 / 26695) (Campylobacterpylori)) (P14916 whole entry, looked up): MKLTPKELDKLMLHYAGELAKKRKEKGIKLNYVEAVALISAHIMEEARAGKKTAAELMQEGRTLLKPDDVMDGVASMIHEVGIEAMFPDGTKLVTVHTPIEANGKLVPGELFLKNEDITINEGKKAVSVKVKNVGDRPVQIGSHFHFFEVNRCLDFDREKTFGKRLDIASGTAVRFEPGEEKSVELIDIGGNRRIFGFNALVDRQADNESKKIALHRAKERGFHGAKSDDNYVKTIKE
Chain of Urease subunit alpha/Urease subunit beta (Helicobacter pylori (strain ATCC 700392 / 26695) (Campylobacterpylori)) (P69996 whole entry, looked up): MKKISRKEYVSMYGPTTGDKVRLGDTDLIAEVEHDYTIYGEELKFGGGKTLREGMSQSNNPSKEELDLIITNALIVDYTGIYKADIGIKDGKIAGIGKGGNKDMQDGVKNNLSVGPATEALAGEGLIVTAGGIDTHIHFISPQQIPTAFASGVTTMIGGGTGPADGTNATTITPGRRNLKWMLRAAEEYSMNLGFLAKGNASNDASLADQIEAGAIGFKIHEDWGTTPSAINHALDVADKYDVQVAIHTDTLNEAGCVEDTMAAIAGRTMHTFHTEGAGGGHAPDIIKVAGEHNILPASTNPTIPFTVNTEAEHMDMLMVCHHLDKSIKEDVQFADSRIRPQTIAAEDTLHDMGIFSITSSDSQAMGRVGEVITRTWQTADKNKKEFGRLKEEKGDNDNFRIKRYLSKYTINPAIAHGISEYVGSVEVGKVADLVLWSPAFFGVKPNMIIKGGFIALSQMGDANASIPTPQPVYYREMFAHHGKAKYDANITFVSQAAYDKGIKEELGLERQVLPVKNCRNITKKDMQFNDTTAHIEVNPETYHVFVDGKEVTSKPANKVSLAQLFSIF

Row | SMILES | inhibition
1 | Cc1ncc([N+](=O)[O-])n1CCO | inactive
2 | Cc1ncc([N+](=O)[O-])n1CCOC(=O)c1ccc(Cl)cc1OCCn1c([N+](=O)[O-])cnc1C | 82.2%
3 | Cc1ccc(OCCn2c([N+](=O)[O-])cnc2C)c(C(=O)OCCn2c([N+](=O)[O-])cnc2C)c1 | 48.4%
4 | Cc1ncc([N+](=O)[O-])n1CCOc1c(Br)cc(Br)cc1C(=O)O | 56.1%
5 | Cc1ccc(C(=O)OCCn2c([N+](=O)[O-])cnc2C)c(OCCn2c([N+](=O)[O-])cnc2C)c1 | 38.3%
6 | Cc1ncc([N+](=O)[O-])n1CCOC(=O)c1cc(S(=O)(=O)O)ccc1OCCn1c([N+](=O)[O-])cnc1C | 61.2%
7 | Cc1ncc([N+](=O)[O-])n1CCOC(=O)c1cc(Cl)ccc1OCCn1c([N+](=O)[O-])cnc1C | 95.3%
8 | Cc1cccc(C(=O)OCCn2c([N+](=O)[O-])cnc2C)c1OCCn1c([N+](=O)[O-])cnc1C | 42.1%
9 | Cc1ncc([N+](=O)[O-])n1CCOc1cc(N)ccc1C(=O)O | 38.3%
10 | Cc1ncc([N+](=O)[O-])n1CCOC(=O)c1cc(I)ccc1OCCn1c([N+](=O)[O-])cnc1C | 78.7%
11 | Cc1ncc([N+](=O)[O-])n1CCOc1c(Cl)cc(Cl)cc1C(=O)O | 56.8%
12 | Cc1ncc([N+](=O)[O-])n1CCOc1c(I)cc(I)cc1C(=O)O | 53.9%
13 | Cc1ccc(S(=O)(=O)OCCn2c([N+](=O)[O-])cnc2C)cc1 | 78.1%
14 | Cc1ccc(C(=O)O)c(OCCn2c([N+](=O)[O-])cnc2C)c1 | inactive
15 | Cc1ncc([N+](=O)[O-])n1CCOC(=O)c1cc(Br)ccc1OCCn1c([N+](=O)[O-])cnc1C | 93.9%

target: Urease subunit alpha/Urease subunit beta (Helicobacter pylori (strain ATCC 700392 / 26695) (Campylobacterpylori), UniProt P69996); assay: Inhibition of Helicobacter pylori ATCC 43504 urease assessed as ammonia production after 3 hrs by indophenol method
Summary of the method: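 Crude urease came from H. pylori grown 24 h at 37 °C, microaerobic, in brucella broth with 10% heat-inactivated horse serum. Cells were PBS-washed, frozen at -80 °C, sonicated 60 s in water with protease inhibitors, and mixed 1:1 with glycerol. Enzyme (4 U) and compound were preincubated at room temperature. Percent inhibition was screened at 1 mM; IC50 came from dose–response curves (≥3 experiments, mean S.D.).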

Chain of Urease subunit alpha/Urease subunit beta (P69996 whole entry): as the sequence (P69996 whole entry, looked up) above
Chain of Urease subunit alpha/Urease subunit beta (P14916 whole entry, further chain): as the sequence (P14916 whole entry, looked up) above

Row | SMILES | IC50 [µM]
16 | Cc1ncc([N+](=O)[O-])n1CCOC(=O)c1cc(Cl)ccc1OCCn1c([N+](=O)[O-])cnc1C | 12
17 | Cc1ncc([N+](=O)[O-])n1CCOC(=O)c1cc(Br)ccc1OCCn1c([N+](=O)[O-])cnc1C | 26
